# In the library only some 4.3% were active in any assay of this set; here they are far more common.
# TAAR1 antag = antagonists of human TAAR1; 360,000 tested, 1.5% active; AID 624466; inhibition, % at 3 µM; CHO RD-HGA16 TAAR1, Fluo-8 calcium fluorescence, antagonist; Q96RJ0;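 active = inhibition above a per-plate cutoff, the mean inhibition of test compounds on that plate plus 3 SD, cut at about 49% in these data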;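 note: 0% = DMSO plus EC80 beta-PEA response and 100% = DMSO alone without agonist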
# Target sequence (Q96RJ0 whole entry, looked up): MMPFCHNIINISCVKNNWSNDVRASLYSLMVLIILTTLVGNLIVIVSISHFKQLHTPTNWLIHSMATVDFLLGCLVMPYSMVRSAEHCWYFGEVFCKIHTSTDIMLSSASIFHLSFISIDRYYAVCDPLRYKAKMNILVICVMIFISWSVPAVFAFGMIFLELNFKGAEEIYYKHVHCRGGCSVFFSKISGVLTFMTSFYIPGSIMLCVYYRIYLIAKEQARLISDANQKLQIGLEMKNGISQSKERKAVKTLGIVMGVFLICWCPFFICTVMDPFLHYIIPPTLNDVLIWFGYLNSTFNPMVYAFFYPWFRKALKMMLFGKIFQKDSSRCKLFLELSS
#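 Material: CHO RD-HGA16 cells bearing hTAAR1; compound dosing: one-point dosing, 3 µM nominal final; schedule: dye loading 75 min at 37 °C, then 30 min room temperature; measured by: calcium fluorescence with Fluo-8; control set: vehicle and agonist controls; replication: n of 1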
# B2AR ag = agonists of human beta-2 adrenergic receptor inducing internalization | P07550 | Am2.2-beta2AR cells, FAP receptor internalization, flow cytometry | response, % (test concentration not listed) | 340,000 tested, 0.43% active;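 active = response above a set limit, near 3 SD of response in nonfluorescent compounds, cut at about 42% in these data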
# MC4R barr agon = agonists of human melanocortin 4 receptor (MC4R) beta-arrestin. 360,000 tested, 0.98% active. U2OS MC4R beta-arrestin complementation, luminescence; percent of melanotan II response, DMSO zero. AID 540308. activation, % at 8.9 µM;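 active = activation above a per-plate cutoff, the mean activation of sample wells on that plate plus 3 SD, cut at about 8% in these data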
# Target sequence (P32245 whole entry, looked up): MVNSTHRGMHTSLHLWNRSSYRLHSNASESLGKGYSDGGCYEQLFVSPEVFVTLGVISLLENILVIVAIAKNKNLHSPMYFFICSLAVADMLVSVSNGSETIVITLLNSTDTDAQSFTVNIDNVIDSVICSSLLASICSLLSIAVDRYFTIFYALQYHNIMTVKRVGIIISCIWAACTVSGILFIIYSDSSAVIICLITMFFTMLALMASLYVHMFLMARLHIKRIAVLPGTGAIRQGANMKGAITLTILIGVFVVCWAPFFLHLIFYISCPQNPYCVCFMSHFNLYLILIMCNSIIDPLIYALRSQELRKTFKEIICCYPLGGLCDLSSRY
# HTR2A ag = activates the mouse 5-HT2A serotonin receptor; CHO-K1 mHTR2A beta-arrestin complementation, luminescence; percent of 30 µM serotonin response; activation, % at 7.6 µM; AID 624169; 360,000 tested, 0.66% active;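 active = activation above a run cutoff, the mean activation of all tested compounds plus 3 SD, cut at about 14% in these data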;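 note: 0% = plate median of compound wells and 100% = 30 µM serotonin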
# TAAR1 ag = human TAAR1 agonism | Q96RJ0 | CHO RD-HGA16 TAAR1, Fluo-8 calcium fluorescence; vehicle wells 0%, saturating PEA agonist 100% | activation, % at 3 µM | 360,000 tested, 0.99% active;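 active = activation above the mean activation of all test compounds in the run plus 3 SD, cut at about 38% in these data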
#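 System: CHO RD-HGA16 cells carrying human TAAR1 plus Gα16; Incubation: 17-24 h seeding, 75 min 37 °C dye, 30 min RT; Measured by: Fluo-8 fluorescence, 5 s baseline then 140 s kinetic read; Control set: DMSO and PEA EC100; Replication: single well for each compound.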
# MC4R antag cAMP = antagonists of human melanocortin 4 receptor (MC4R); P32245; MC4R-expressing cells, MTII-stimulated cAMP, LANCE TR-FRET; inhibition, % at 6.5 µM; 360,000 tested, 0.48% active; AID 540295;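 active = inhibition above its plate's cutoff, the mean of tested wells on that plate plus 3 SD, cut at about 29% in these data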;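 note: 0% = Melanotan II alone and 100% = Melanotan II plus saturating MCL0020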
#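 System: U2OS-MC4R stable cell line; Technique: Eu-cAMP/anti-cAMP TR-FRET, emission 671 nm; Repeats: single well per compound; Also added: Melanotan II; Dosing: one concentration, 6.5 µM nominal; Schedule: 30-min compound, 1-h challenge, 1-h detection, room temperature.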
# Numbers without * were called inactive; nt = no result given.
SMILES,TAAR1 antag,B2AR ag,MC4R barr agon,HTR2A ag,TAAR1 ag,MC4R antag cAMP
CCN(Cc1nc2cc(Cl)ccc2c(=O)[nH]1)C(=O)CN1C(=O)NC2(CCCCC2C)C1=O (configuration not stated),-36,-1,-1,3,2,1
O=C(O)c1cc([N+](=O)[O-])ccc1NCCCc1ccccc1,-6,-3,-1,1,0,4
CN(C)c1ccc(/C=N/NC(=O)c2nnn(-c3nonc3N)c2CN(C)c2ccccc2)cc1,15,2,8.5*,9,2,11
CCOC(=O)C1=C(O)/C(=C/c2ccc(CNC(=O)C(=O)Nc3ccc(C)cc3)o2)N=C1C,-9,75*,1,-1,-1,8
CC(=O)c1ccc(NC(=O)COC(=O)/C=C/c2cccs2)cc1,19,-3,-2,0,12,-3
CCOC(=O)[C@]12CCCC=C1N(Cc1ccco1)C(=O)[C@H](CC(=O)NCc1cccc3ccccc13)C2,50*,nt,nt,0,3,nt
O=[N+]([O-])c1ccc(-c2csc(N3CCc4ccccc4C3)n2)cc1,-2,-1,1,-4,40*,12
Cc1cc(NS(=O)(=O)c2ccc(NC(=O)/C=C/c3ccc(Br)cc3)cc2)no1,-3,12,-3,12,-1,8
CCc1ccccc1NC(=O)CNC(=O)CCc1nc2sc3c(c2c(=O)[nH]1)CCCC3,-7,0,-1,1,1,11
COc1ccc(N(CCCN2C(=O)c3cccc4cccc(c34)C2=O)C(=O)c2cccnc2)cc1,-3,10,11*,0,3,-25
C=CCOc1ccc(C=CC(=O)c2c(O)c(OC)c(OC)c(OC)c2OC)cc1,69*,5,0,1,2,15
Cc1cc(C)nc(NC(=O)/C=C/c2ccccc2Cl)n1,-2,-7,0,8,4,0
O=C(Nc1cccc(C(=O)N2CCCC2)c1)C1CCCCC1,15,-12,1,3,0,5
O=S(=O)(/C=C/c1ccccc1)NCc1ccccc1Cl,14,67*,0,-2,5,0
CC(=O)Nc1ccc(/C(C)=N/Nc2nc(Nc3cccc4ccccc34)nc(N3CCOCC3)n2)cc1,52*,11,-2,-9,50*,9
O=[N+]([O-])c1ccc(-c2nc(-c3cccs3)c(-c3cccs3)[nH]2)cc1,61*,-62,-1,-7,20,8
COc1ccc(CCNCc2cc(C)n(-c3ccc(OC)cc3)c2C)cc1,-1,29,2,-7,45*,4
CCOC(=O)C1CSCCS(=O)(=O)N1Cc1ccc(F)cc1 (configuration not stated),-13,nt,nt,nt,0,nt
Oc1[nH]c2ccccc2c1N=Nc1ccc(F)cc1,8,6,0,2,15,4
COc1ccc(NC(=O)C(c2ccc(OC)cc2)n2c(=O)c(-c3cc4ccccc4[nH]3)nc3ccccc32)cc1 (configuration not stated),0,nt,nt,7,1,nt
COC(=O)c1cccc(S(=O)(=O)N(Cc2ccco2)Cc2cc3cc(OC)c(OC)cc3[nH]c2=O)c1,22,-2,-1,3,9,3
NC(=O)[C@@H]1CCCN1C(=O)[C@@H](Cc1ccccc1)NC(=O)[C@H]1O[C@@H](n2ccc(=O)[nH]c2=O)[C@H](O)[C@@H]1O,-23,nt,nt,nt,1,nt
COc1cc(OC)c2c(N)c(C#N)c(C(F)(F)C(F)(F)F)nc2c1,-14,-7,3,0,3,0
Cn1nnnc1SC1CC(=O)N(c2ccccc2)C1=O (configuration not stated),-17,3,-2,3,2,18
CN1C(=O)Cc2cc(S(=O)(=O)N3CCN(c4cccc(Cl)c4)CC3)ccc21,-33,-6,-1,3,0,0
SMILES,TAAR1 antag,B2AR ag,MC4R barr agon,HTR2A ag,TAAR1 ag,MC4R antag cAMP
CCN(CCNCC(O)COCc1ccc(Cl)cc1)c1cccc(C)c1 (configuration not stated),19,24,3,-1,40*,0
COc1ccc(CCNC(=O)C(=O)NCC2OCCN2S(=O)(=O)c2ccccc2)cc1OC (configuration not stated),-17,-1,-1,-2,3,8
COc1ccc(Cc2nnc(NC(=O)CSc3ccc(C)cc3)s2)cc1OC,87*,-3,-2,4,112*,6
O=C(Nc1ccccc1)c1nc[nH]c1C(=O)NCCNC(=O)c1[nH]cnc1C(=O)Nc1ccccc1,56*,4,1,-6,27,25
Cc1cc2[nH]c3c4ccccc4nc(C)c3c2cc1C,-17,32,24*,1,2,15
O=C(NC1CCCC1)[C@@H]1CCCN1C(=O)[C@@H](NC(=O)N1CCOCC1)C1CCCCC1,7,nt,nt,nt,2,nt
CC(=O)Nc1ccc(S(=O)(=O)N(Cc2cccnc2)Cc2cc3ccc(C)cc3[nH]c2=O)cc1,7,8,-1,0,1,7
O=C(CSc1ncnc2[nH]ncc12)Nc1nc(-c2ccc(F)c(F)c2)cs1,62*,13,-1,4,24,-7
Cc1cc(Nc2cccc(Cl)c2)nc(NCc2ccccc2)n1,0,-11,7,-8,38*,4
COc1ccc(Nc2nc(N)nc(CCl)n2)cc1,-21,-3,18*,-4,0,23
COc1cc(C2C(C#N)=C(N)Oc3cc(N)ccc32)cc(OC)c1OC (configuration not stated),-6,50*,-2,9,8,-14
O=C1C(Cl)=C(N2CCN(c3ccccc3[N+](=O)[O-])CC2)C(=O)c2ccccc21,10,81*,-2,4,4,-14
CC(C)(C)c1ccc(C(=O)Cn2nc(C(=O)O)c3ccccc3c2=O)cc1,10,9,8.7*,5,2,1
CC1CCCN(S(=O)(=O)c2ccc3oc(=O)ccc3c2)C1 (configuration not stated),-34,-5,-3,2,4,1
CN(CCOc1ccc(Cl)cc1)C(=O)CNS(=O)(=O)c1ccc(N(C)C)c([N+](=O)[O-])c1,28,-12,-1,-5,8,9
O=C(NCCc1ccccc1)C1CCCN(S(=O)(=O)c2cnc[nH]2)C1 (configuration not stated),-13,4,-1,-2,24,-9
Cc1cc(N)c2cc(NC(=O)/C=C/c3ccccc3Cl)ccc2n1,nt,73*,4,-4,nt,8
COC(=O)c1sc(NC(=O)COc2cccc3ccccc23)nc1C,-13,3,8.4*,-4,1,-3
O=C(NCc1cccc(F)c1)c1ccc2nc(N3CCOCC3)sc2c1,-9,3,0,-3,4,-4
O=C(O)CCCNC(=O)OCc1ccccc1,-2,64*,1,4,1,-7

# Source: PubChem
